Source: ChEMBL document CHEMBL4414639, “Synthesis, Pharmacological Characterization, and Structure-Activity Relationships of Noncanonical Selective Agonists for α7 nAChRs” (J Med Chem, 2019)
The source made the active and inactive calls. The rule behind the calls is not given here.

Tests used:
[1] = molecular target: T1, 5-hydroxytryptamine receptor 3A (Homo sapiens) (UniProt P46098); assay: Antagonist activity at 5HT3A (unknown origin) transfected in HEK cells assessed as decrease in agonist-induced intracellular calcium release incubated for 30 mins by FRET assay; format: cell-based
T1 sequence (whole entry): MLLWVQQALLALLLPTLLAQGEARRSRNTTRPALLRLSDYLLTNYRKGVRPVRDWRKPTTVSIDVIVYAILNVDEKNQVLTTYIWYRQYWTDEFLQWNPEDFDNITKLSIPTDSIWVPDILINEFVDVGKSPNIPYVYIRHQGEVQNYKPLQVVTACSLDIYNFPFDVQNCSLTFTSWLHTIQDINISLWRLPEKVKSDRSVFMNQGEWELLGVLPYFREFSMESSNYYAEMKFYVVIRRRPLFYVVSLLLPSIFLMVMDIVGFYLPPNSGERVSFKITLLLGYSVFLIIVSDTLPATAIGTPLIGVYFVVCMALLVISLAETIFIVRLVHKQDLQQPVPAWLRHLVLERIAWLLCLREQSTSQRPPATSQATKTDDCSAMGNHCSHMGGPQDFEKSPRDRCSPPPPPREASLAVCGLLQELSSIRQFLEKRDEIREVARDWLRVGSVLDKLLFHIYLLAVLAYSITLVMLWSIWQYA
Procedure, shortened: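 CNiFER HEK cell monolayers stably expressing the receptor. Test compound at three concentrations in aCSF, preincubated 30 min at 37 °C, 6% CO2, before agonist addition: epibatidine for α4β2, 5-HT for 5-HT3A. TN-XXL FRET ratio (527/485 nm) read over 120 s at 37 °C, agonist injected at 30 s, triplicate wells. Agonist EC50 shifts fitted. KA computed as [A]/(DR−1) (competitive) or [A]/(Δmax/Δ−1) (noncompetitive). At least three independent experiments. α4β2 stoichiometry not distinguished.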

[2] = molecular target: T2, Neuronal acetylcholine receptor subunit alpha-7 (Homo sapiens, UniProt P36544); assay: Agonist activity at human alpha7 nAChR transfected in HEK cells assessed as increase in intracellular calcium release incubated for 30 mins in presence of PNU-120596 by FRET assay; format: cell-based
Procedure, shortened: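 HEK cell line stably expressing α7 nAChR and the CNiFER (TN-XXL) biosensor, grown in DMEM + 10% FBS, 1% glutamine, 37 °C, 6% CO2. Cells preincubated 30 min at 37 °C in aCSF containing 10 μM PNU-120596 (final). Agonist injected at 30 s. FRET ratio (527/485 nm) followed over 120 s at 37 °C, triplicate wells. EC50 from variable-slope sigmoidal fit of mean peak ratios, normalized to the 316 μM response.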

[3] = molecular target: T3, Neuronal acetylcholine receptor; alpha4/beta2 (Homo sapiens) (UniProt P17787+P43681); assay: Antagonist activity at alpha4beta2 nAChR (unknown origin) transfected in HEK cells assessed as decrease in epibatidine-induced intracellular calcium release incubated for 30 mins by FRET assay
[4] = molecular target: T2, Neuronal acetylcholine receptor subunit alpha-7; assay: Agonist activity at human alpha7 nAChR expressed in Xenopus laevis oocytes assessed as increase in channel currents at 30 uM at -60 mV holding potential by two electrode voltage clamp assay; format: cell-based
Procedure, shortened: (§1)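 Oocytes expressing human α7 nAChR (with human RIC-3 cDNA available), clamped at -60 mV in Ringer's pH 7.2 with 1 µM atropine, 2 mL/min flow. Drug applied 12 s, 211 s washout. Responses normalized to mean of two 60 µM ACh precontrol responses per oocyte. Data from six cells. Concentration-response data fit to the Hill equation. Sequence included 30 µM test compound, then 60 µM ACh, then 10 µM PNU-120596.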

[5] = molecular target: T2, Neuronal acetylcholine receptor subunit alpha-7; assay: Agonist activity at human alpha7 nAChR expressed in Xenopus laevis oocytes assessed as increase in channel currents at -60 mV holding potential by two electrode voltage clamp assay relative Ach; format: cell-based; procedure, shortened: as §1
[6] = molecular target: T2, Neuronal acetylcholine receptor subunit alpha-7; assay: Inhibition of human alpha7 nAChR expressed in Xenopus laevis oocytes assessed as decrease in ACh-induced channel currents at -60 mV holding potential by two electrode voltage clamp assay; format: cell-based
Procedure, shortened: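 Human α7 nAChR in oocytes under two-electrode voltage clamp at -60 mV, Ringer's pH 7.2, 2 mL/min. Test compound applied 12 s with 211 s washout, then 60 µM ACh applied. ACh response normalized to the mean of two ACh precontrols per oocyte. Inhibition concentration-response curves from six cells, Hill equation fit.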

Mus musculus [7] = organism: Mus musculus; assay: Agonist activity at mouse alpha1beta1epsilondelta nAChR expressed in Xenopus laevis oocytes assessed as increase in channel currents at 30 uM at -60 mV holding potential by two electrode voltage clamp assay; format: cell-based
Procedure, shortened: (§2)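 Two-electrode voltage clamp on oocytes at -60 mV in Ringer's (115 mM NaCl, 2.5 mM KCl, 1.8 mM CaCl2, 10 mM HEPES, 1 µM atropine, pH 7.2), 4 mL/min flow. Test compound applied 6 s, then 271 s washout. Normalized to mean of two ACh precontrols: 30 µM for α1β1εδ, 100 µM for α3β4, 100 µM for LS α4β2, 10 µM for HS α4β2.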

[8] = molecular target: T4, Neuronal acetylcholine receptor; alpha3/beta4 (Homo sapiens) (UniProt P30926+P32297); assay: Agonist activity at human alpha3beta4 nAChR expressed in Xenopus laevis oocytes assessed as increase in channel currents at 30 uM at -60 mV holding potential by two electrode voltage clamp assay; format: cell-based; procedure, shortened: as §2
[9] = molecular target: T3, Neuronal acetylcholine receptor; alpha4/beta2 (Homo sapiens); assay: Agonist activity at human (alpha4)2 (beta2)3 nAChR expressed in Xenopus laevis oocytes assessed as increase in channel currents at 30 uM at -60 mV holding potential by two electrode voltage clamp assay; format: cell-based; procedure, shortened: as §2
[10] = molecular target: T3, Neuronal acetylcholine receptor; alpha4/beta2 (Homo sapiens); assay: Agonist activity at human (alpha4)3 (beta2)2 nAChR expressed in Xenopus laevis oocytes assessed as increase in channel currents at 30 uM at -60 mV holding potential by two electrode voltage clamp assay; format: cell-based; procedure, shortened: as §2
Mus musculus [11] = organism: Mus musculus; assay: Inhibition of mouse alpha1beta1epsilondelta nAChR expressed in Xenopus laevis oocytes assessed as increase in channel currents at 30 uM at -60 mV holding potential by two electrode voltage clamp assay; format: cell-based
[12] = molecular target: T4, Neuronal acetylcholine receptor; alpha3/beta4 (Homo sapiens); assay: Inhibition of human alpha3beta4 nAChR expressed in Xenopus laevis oocytes assessed as increase in channel currents at 30 uM at -60 mV holding potential by two electrode voltage clamp assay; format: cell-based
[13] = molecular target: T3, Neuronal acetylcholine receptor; alpha4/beta2 (Homo sapiens); assay: Inhibition of human (alpha4)2 (beta2)3 nAChR expressed in Xenopus laevis oocytes assessed as increase in channel currents at 30 uM at -60 mV holding potential by two electrode voltage clamp assay; format: cell-based
[14] = molecular target: T3, Neuronal acetylcholine receptor; alpha4/beta2 (Homo sapiens); assay: Inhibition of human (alpha4)3 (beta2)2 nAChR expressed in Xenopus laevis oocytes assessed as increase in channel currents at 30 uM at -60 mV holding potential by two electrode voltage clamp assay; format: cell-based
[15] = molecular target: T2, Neuronal acetylcholine receptor subunit alpha-7; assay: Agonist activity at human alpha7 nAChR expressed in Xenopus laevis oocytes assessed as increase in channel currents at 30 uM at -60 mV holding potential in presence of 10 uM PNU-120596 by two electrode voltage clamp assay; format: cell-based; procedure, shortened: as §1
[16] = molecular target: T2, Neuronal acetylcholine receptor subunit alpha-7; assay: Agonist activity at human alpha7 nAChR expressed in Xenopus laevis oocytes assessed as increase in channel currents at 30 uM at -60 mV holding potential followed washout for 211 sec and then 60 uM of Ach was applied by two electrode voltage clamp assay
[17] = molecular target: T2, Neuronal acetylcholine receptor subunit alpha-7; assay: Agonist activity at alpha7 nAChR (unknown origin) transfected in HEK cells assessed as increase in intracellular calcium release incubated for 30 mins by FRET assay; format: cell-based
Procedure, shortened: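 Stable HEK cell line expressing α7 nAChR with TN-XXL FRET calcium biosensor (CNiFER), in DMEM with 10% FBS at 37 °C, 6% CO2. Cells preincubated 30 min at 37 °C in aCSF with PNU-120596 (10 µM final). FRET ratio (527/485 nm, 436 nm excitation) read at 37 °C over 120 s, agonist injected at 30 s, triplicate wells. EC50 from variable-slope sigmoidal fit of mean peak ratios, normalized to 316 µM response.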

T2 sequence (P36544 whole entry): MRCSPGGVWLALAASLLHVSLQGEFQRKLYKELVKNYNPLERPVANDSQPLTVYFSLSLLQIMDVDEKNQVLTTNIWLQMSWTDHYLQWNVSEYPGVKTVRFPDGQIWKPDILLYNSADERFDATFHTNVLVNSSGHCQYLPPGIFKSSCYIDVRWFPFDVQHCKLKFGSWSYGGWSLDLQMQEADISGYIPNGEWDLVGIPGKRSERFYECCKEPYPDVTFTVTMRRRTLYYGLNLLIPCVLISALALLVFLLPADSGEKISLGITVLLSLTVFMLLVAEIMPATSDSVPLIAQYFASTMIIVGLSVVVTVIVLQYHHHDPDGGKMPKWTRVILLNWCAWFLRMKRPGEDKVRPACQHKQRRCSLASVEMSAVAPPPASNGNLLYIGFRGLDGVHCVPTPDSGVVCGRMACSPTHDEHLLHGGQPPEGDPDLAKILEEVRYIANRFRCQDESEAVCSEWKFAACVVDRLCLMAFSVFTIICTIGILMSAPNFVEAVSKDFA

COc1ccccc1-c1cc(N(Cc2ccccc2)Cc2ccccn2)nc(N)n1
Ka [1]: 4.1 µM
EC50 [2]: > 13300 nM
Ka [3]: 1.3 µM

Fc1ccccc1-c1cc(N(Cc2ccccn2)Cc2ccccn2)ncn1
Ka [1]: 8.4 µM
EC50 [2]: 360 nM
Ka [3]: 5.6 µM

COc1ccccc1-c1cc(N(Cc2ccccn2)Cc2ccccn2)nc([S+](C)[O-])n1 (centres undefined)
Ka [1]: > 10 µM
EC50 [2]: 920 nM
Ka [3]: > 10 µM

COc1ccccc1-c1cc(N(Cc2ccccn2)Cc2ccccn2)nc(SC)n1
Ka [1]: 2.8 µM
EC50 [2]: 110 nM
Ka [3]: 1.1 µM

COc1ncccc1-c1cc(N(Cc2ccccn2)Cc2ccccn2)nc(N)n1
Ka [1]: > 10 µM
EC50 [2]: 230 nM
Ka [3]: > 10 µM

CSc1nc(-c2ccsc2)cc(N(Cc2ccccn2)Cc2ccccn2)n1
Ka [1]: 2.2 µM
EC50 [2]: 1800 nM
Ka [3]: 3.4 µM

COc1ccc(-c2cc(N(Cc3ccccn3)Cc3ccccn3)nc(N)n2)c(F)c1
Ka [1]: 5.3 µM
EC50 [2]: 30 nM
Activity [4]: Active
EC50 [5]: 110 nM
Imax [5]: 0.84
IC50 [6]: 470 nM
Activity (Mus musculus [7]): inactive
Activity [8]: inactive
Activity [9]: inactive
Activity [10]: inactive
inhibition activity (active/inactive) (Mus musculus [11]): Active
inhibition [12]: Active
inhibition [13]: inactive
inhibition [14]: inactive
Activity [15]: Active
Ka [3]: 3.2 µM
Activity [16]: inactive

COc1ccc(-c2cc(N(Cc3ccccn3)Cc3ccccn3)nc(N)n2)c(OC)c1
EC50 [17]: 70 nM
Ka [1]: > 10 µM
Ka [3]: 2.5 µM

c1ccc(CN(Cc2ccccn2)c2cc(-c3ccsc3)ncn2)nc1
Ka [1]: > 10 µM
EC50 [2]: 2100 nM
Ka [3]: > 10 µM

Nc1nc(-c2ccsc2)cc(N(Cc2ccccn2)Cc2ccccn2)n1
EC50 [17]: 500 nM
Ka [1]: > 10 µM
Ka [3]: > 10 µM

COc1ccccc1-c1cc(N(Cc2ccccn2)Cc2ccccn2)ncn1
Ka [1]: > 10 µM
EC50 [2]: 140 nM
Activity [4]: Active
EC50 [5]: 3350 nM
Imax [5]: 0.89
IC50 [6]: 3500 nM
Activity (Mus musculus [7]): inactive
Activity [8]: inactive
Activity [9]: inactive
Activity [10]: inactive
inhibition activity (active/inactive) (Mus musculus [11]): Active
inhibition [12]: Active
inhibition [13]: inactive
inhibition [14]: inactive
Activity [15]: Active
Ka [3]: 7.9 µM
Activity [16]: inactive

CC(C)Oc1ccccc1-c1cc(N(Cc2ccccn2)Cc2ccccn2)nc(N)n1
Ka [1]: > 10 µM
EC50 [2]: 890 nM
Ka [3]: 1.5 µM

c1ccc(CN(Cc2ccccn2)c2cc(N3CCOCC3)ncn2)nc1
Ka [1]: > 10 µM
EC50 [2]: > 13300 nM
Ka [3]: > 10 µM

COc1ccccc1-c1cc(N(Cc2ccccn2)Cc2ccccn2)nc(C(F)(F)F)n1
Ka [1]: 3.7 µM
EC50 [2]: 530 nM
Ka [3]: 1.7 µM

CC(C)COc1ccccc1-c1cc(N(Cc2ccccn2)Cc2ccccn2)nc(N)n1
Ka [1]: 5.5 µM
EC50 [2]: 1600 nM
Ka [3]: 1.3 µM

COc1cccc(OC)c1-c1cc(N(Cc2ccccn2)Cc2ccccn2)nc(N)n1
Ka [1]: > 10 µM
EC50 [2]: 5400 nM
Ka [3]: 7.1 µM

CSc1ccccc1-c1cc(N(Cc2ccccn2)Cc2ccccn2)nc(N)n1
Ka [1]: > 10 µM
EC50 [2]: 240 nM
Ka [3]: 4.3 µM

COc1ccccc1-c1cc(N(Cc2ccccn2)Cc2ccccn2)nc(N)n1
EC50 [17]: 70 nM
Ka [1]: > 10 µM
Activity [4]: Active
EC50 [5]: 350 nM
Imax [5]: 0.98
IC50 [6]: 370 nM
Activity (Mus musculus [7]): inactive
Activity [8]: inactive
Activity [9]: inactive
Activity [10]: inactive
inhibition activity (active/inactive) (Mus musculus [11]): Active
inhibition [12]: Active
inhibition [13]: inactive
inhibition [14]: inactive
Ka [3]: 6.3 µM
Activity [16]: inactive

COc1cc(F)ccc1-c1cc(N(Cc2ccccn2)Cc2ccccn2)nc(N)n1
Ka [1]: > 10 µM
EC50 [2]: 120 nM
Ka [3]: 4.8 µM

Nc1nc(-c2ccccc2Cl)cc(N(Cc2ccccn2)Cc2ccccn2)n1
Ka [1]: > 10 µM
EC50 [2]: 160 nM
Ka [3]: 3.4 µM

COc1ccccc1-c1cc(N(Cc2ccccn2)Cc2ccccn2)nc(S(C)(=O)=O)n1
Ka [1]: > 10 µM
EC50 [2]: 690 nM
Ka [3]: 7.2 µM

COc1ccc(-c2cc(N(Cc3ccccn3)Cc3ccccn3)ncn2)c(F)c1
Ka [1]: 5.4 µM
EC50 [2]: 69 nM
Activity [4]: Active
EC50 [5]: 600 nM
Imax [5]: 0.53
IC50 [6]: 1300 nM
Activity (Mus musculus [7]): inactive
Activity [8]: inactive
Activity [9]: inactive
Activity [10]: inactive
inhibition activity (active/inactive) (Mus musculus [11]): Active
inhibition [12]: Active
inhibition [13]: inactive
inhibition [14]: inactive
Activity [15]: Active
Ka [3]: 3 µM
Activity [16]: inactive

FC(F)(F)c1nc(-c2ccsc2)cc(N(Cc2ccccn2)Cc2ccccn2)n1
Ka [1]: 3.6 µM
EC50 [2]: 2500 nM
Ka [3]: 0.96 µM
